# The source made the active and inactive calls.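 The calls were made as follows: active = at 10 µM, induced P-selectin expression inhibited by 50% or more; inactive = less than 50% inhibition.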
# System: human washed platelets, SFLLRN-induced P-selectin, flow cytometry
# Assay: reduced P-selectin exposure on PAR1-stimulated platelets – cell-based, human washed platelets, flow cytometry, dry powder, single point (AID 493031)
# Settings: at 10 µM; active compounds read high
# Procedure, shortened: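 technique = flow cytometry, PE anti-P-selectin staining | test system = donor washed platelets | schedule = compound 20 min, SFLLRN 15 min, staining 20 min | reagent = SFLLRN stimulation | doses = compound at 10 µM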
row,SMILES,inhibition
1,CCCC(=O)Nc1cccc(NC(=O)c2ccccc2F)c1,97.4%
2,CCCC(=O)Nc1cccc(NC(=O)c2ccc(OC)cc2)c1,15.3% (inactive)
3,CCCC(=O)Nc1cccc(NC(=O)c2ccccc2OC)c1,46.1% (inactive)
4,CCCC(=O)Nc1cccc(NC(=O)c2ccccc2Cl)c1,98.3%
5,CCCC(=O)Nc1cccc(NC(=O)c2ccc(S(C)(=O)=O)cc2)c1,9.82% (inactive)
6,O=C(Nc1ccccc1)c1ccccc1Br,98.5%
7,CCCC(=O)Nc1cccc(NC(=O)c2cnc3ccccc3c2)c1,10.4% (inactive)
8,CCCC(=O)Nc1cccc(NC(=O)c2ccco2)c1,30.5% (inactive)
9,CCCC(=O)Nc1cccc(NC(=O)c2ccccc2C)c1,95.8%
10,CCCC(=O)Nc1cccc(NC(=O)c2cccc(NC(C)=O)c2)c1,41% (inactive)
11,CCCC(=O)Nc1cccc(NC(=O)c2cccc([N+](=O)[O-])c2)c1,50.7%
12,CCCC(=O)Nc1cccc(NC(=O)c2ccc(F)cc2)c1,56.9%
13,CCCC(=O)Nc1cccc(NC(=O)c2ccc(Cl)cc2)c1,73.9%
14,CCCC(=O)Nc1cccc(NC(=O)c2cccc(Cl)c2)c1,94.1%
15,CCCC(=O)Nc1cccc(NC(=O)c2cccc(Oc3ccccc3)c2)c1,92%
16,CCCC(=O)Nc1cccc(NC(=O)c2cccnc2)c1,4.33% (inactive)
17,CCCC(=O)Nc1cccc(NC(=O)c2cccc(-c3ccccc3)c2)c1,94.4%
18,CCCC(=O)Nc1cccc(NC(=O)c2cccc(C#N)c2)c1,66.7%
19,CCCC(=O)Nc1cccc(NC(=O)c2cccc(S(C)(=O)=O)c2)c1,23.9% (inactive)
20,CCCC(=O)Nc1cccc(NC(=O)c2ccc(C)cc2)c1,21.8% (inactive)
21,CCCC(=O)Nc1cccc(NC(=O)c2ccc(C(F)(F)F)cc2)c1,21% (inactive)

# — PubChem BioAssay AID493031 (Broad Institute, 2011)
